Experimental data of several laboratories.
Target: Serine/threonine-protein kinase WNK1 (WNK1, Homo sapiens, UniProt Q9H4A3)

SMILES	effect on	technique	tested at	remaining binding
Nc1ncc2c(n1)-c1c([nH]c3ccc(C#CC4CC4)cc13)CCCC2	binding	competition with immobilised ligand	1 µM	97%
O=C(NCCCN1CCOCC1)c1ccc(Nc2ncc(Cl)c(-c3ccc(Cl)s3)n2)cc1	binding	competition with immobilised ligand	1 µM	89%
N[C@H]1CCN(c2nccc(-c3cnn4ncccc34)n2)C1	binding		1 µM	8.4%
O=C(NCC1CCOCC1)c1n[nH]cc1NC(=O)c1c(F)cccc1F	binding	competition with immobilised ligand	1 µM	100%
COc1cnc(Nc2cccc(S(N)(=O)=O)c2)nc1N1CCN(c2ccccc2)CC1	binding	competition with immobilised ligand	1 µM	88%
CCN1CCN(Cc2ccc(C(=O)Nc3ccc(C)c(Oc4ccc5c(c4)CC(=O)N5)c3)cc2C(F)(F)F)CC1	binding	competition with immobilised ligand	1 µM	100%
O=C(c1ccc(Nc2nccc(-c3cc4ccccc4s3)n2)cc1)N1CCC(N2CCCC2)CC1	binding	competition with immobilised ligand	1 µM	88%
CS(=O)(=O)N1CCCC(NC(=O)[C@H](CCC2CCCCC2)NC(=O)c2ccc(CNC(=O)c3cnc4ccccn34)cc2)C1 (stereo partly shown)	cell-free assay	competition with immobilised ligand	0.1 µM	99%
O=C(c1ccc(Nc2ncc(Cl)c(-c3ccc(Cl)s3)n2)cc1)N1CCC(N2CCCC2)CC1	binding	competition with immobilised ligand	1 µM	95%
O=C(O)[C@H]1[C@H](Cn2nnc3ccccc3c2=O)CC[C@@H]1C(=O)c1ccc(OCCC2CCOCC2)cc1	cell-free assay	competition with immobilised ligand	1 µM	100%
CNC(=O)[C@@H]1CC[C@@H](n2c(-c3ccc4cnccc4c3)nc3ccc(C(=O)NCc4cccc(C(N)=O)c4)cc32)C1	binding	competition with immobilised ligand	1 µM	100%
F[C@@H]1CCN(c2nccc(-c3cnn4ncccc34)n2)C1	binding		1 µM	100%
CN(C)C(=O)Cn1cc(-c2nc([C@@](C)(c3ccc(-c4cnc(N)nc4)cc3)C3CC3)no2)cn1	cell-free assay	competition with immobilised ligand	1 µM	94%
CN(C)c1ncc(F)c(-c2cnn3ncccc23)n1	binding		1 µM	87%
O=C1NC(c2ccccn2)Sc2ccccc21 (stereo not shown)	cell-free assay	competition with immobilised ligand	1 µM	91%
c1cnn2ncc(-c3ccnc(N4CCC45COC5)n3)c2c1	binding		1 µM	100%
NS(=O)(=O)c1cc(NC(=O)Cc2ccccc2)ccc1Oc1cccc(Cl)c1	cell-free assay	competition with immobilised ligand	1 µM	89%
CN(C)c1nccc(-c2cnc3ncccn23)n1	binding		1 µM	100%
CC(C)(O)c1cncc(-c2nc3ccc(F)cc3n2C2CC2)c1	cell-free assay	competition with immobilised ligand	1 µM	100%
